From ChEMBL document CHEMBL1156334, “New Angiopep-modified doxorubicin (ANG1007) and etoposide (ANG1009) chemotherapeutics with increased brain penetration” (J Med Chem, 2010) come the findings set out here.

One may read the IC50 as the concentration that gives 50% inhibition. Read a high IC50 as weaker potency.

Data set [1] can be described thus: Cytotoxicity against human U87MG cells after 48 hrs by [3H]thymidine incorporation assay. Format: functional, cell-based, U-87MG ATCC. The conditions noted are these: U-87 MG. In outline: (§1)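 Tumor cells were seeded at 5000 per well and exposed to increasing drug concentrations for 48 h. The medium was then aspirated and cells pulse-labeled for 2 h at 37 °C in fresh medium with 2 μCi/mL [methyl-3H]thymidine. Cells were harvested and tritium was counted by scintillation. Incorporation was plotted against concentration to estimate IC50.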
On the technique in general: Incorporation of labelled thymidine or its analogues reports DNA synthesis.

Data set [2] can be described thus: Cell cycle arrest in human U87MG cells assessed as accumulation at G2/M phase at 1 uM after 24 hrs by flow cytometry. Format: functional, cell-based. The conditions noted are these: U-87MG ATCC. Put shortly:
(§2)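 Exponentially growing U87 MG cells in flasks were treated with drug or left untreated as controls. Cells were trypsinized, washed twice in PBS, fixed in 70% ice-cold ethanol, and stained with 50 μg/mL propidium iodide plus 0.5 mg/mL RNase in 10 mM Tris, 5 mM MgCl2. DNA content was measured by flow cytometry and given as % of cells per phase, from one representative of three experiments.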

In a further data set the test system is NCI-H460. The experiment in a line: Cytotoxicity against human NCI-H460 cells after 48 hrs by [3H]thymidine incorporation assay. Format: functional, cell-based. In outline: as §1
A short description of data set [3]: Cell cycle arrest in human U87MG cells assessed as accumulation at S phase at 1 uM after 24 hrs by flow cytometry. The conditions noted are these: U-87MG ATCC. Format: functional, cell-based. Put shortly: as §2
(In general: Flow cytometry measures light scatter and fluorescence of single cells or particles in a stream.)

The subject of another data set is Brain. The experiment in a line: Drug uptake in perfused mouse brain assessed as blood-brain transfer coefficient. In kind it is ADME, tissue-based. Particulars: in vivo. Put shortly: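 In situ brain perfusion was done in adult male CD-1 mice. Radiolabeled drug in Krebs/bicarbonate buffer (gassed 95% O2/5% CO2, pH 7.4, 37 °C) was infused into the carotid artery for 0.5, 1, 2 or 4 min, then washed out tracer-free for 60 s. Brain homogenate radioactivity was counted (γ or liquid scintillation) and expressed as apparent Vd. Vd versus time was fitted by least-squares regression.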

Another data set deals with SK-HEP1. Briefly: Cytotoxicity against human SKHEP1 cells after 48 hrs by [3H]thymidine incorporation assay. In kind it is functional, cell-based. Put shortly: as §1
A short description of data set [4]: Cell cycle arrest in human U87MG cells assessed as accumulation at G0/G1 phase at 1 uM after 24 hrs by flow cytometry. In kind it is functional, cell-based. Particulars: U-87MG ATCC. Put shortly:
as §2

Data set [5] can be described thus: Cell cycle arrest in human U87MG cells assessed as accumulation at S phase at 33 nM after 24 hrs by flow cytometry. In kind it is functional, cell-based. Particulars: U-87MG ATCC. In outline:
as §2

Data set [6] in a line: Cell cycle arrest in human U87MG cells assessed as accumulation at G2/M phase at 33 nM after 24 hrs by flow cytometry. In kind it is functional, cell-based. The conditions noted are these: U-87MG ATCC. In outline: as §2
A short description of data set [7]: Cell cycle arrest in human U87MG cells assessed as accumulation at G0/G1 phase at 33 nM after 24 hrs by flow cytometry. Particulars: U-87MG ATCC. In kind it is functional, cell-based. In outline:
as §2

Data set [8] in a line: Cell cycle arrest in human U87MG cells assessed as accumulation at S phase at 100 nM after 24 hrs by flow cytometry. Format: functional, cell-based. The conditions noted are these: U-87MG ATCC. Put shortly: as §2
Data set [9] in a line: Cell cycle arrest in human U87MG cells assessed as accumulation at G2/M phase at 100 nM after 24 hrs by flow cytometry. The conditions noted are these: U-87MG ATCC. In kind it is functional, cell-based. In outline:
as §2

Data set [10] is described as follows: Cell cycle arrest in human U87MG cells assessed as accumulation at G0/G1 phase at 100 nM after 24 hrs by flow cytometry. In kind it is functional, cell-based. Particulars: U-87MG ATCC. In outline: as §2
A short description of data set [11]: Cell cycle arrest in human U87MG cells assessed as accumulation at G2/M phase at 3 uM after 24 hrs by flow cytometry. In kind it is functional, cell-based. Particulars: U-87MG ATCC. In outline:
as §2

A short description of data set [12]: Cell cycle arrest in human U87MG cells assessed as accumulation at G0/G1 phase at 3 uM after 24 hrs by flow cytometry. In kind it is functional, cell-based. Particulars: U-87MG ATCC. Put shortly: as §2
Data set [13] in a line: Cell cycle arrest in human U87MG cells assessed as accumulation at S phase at 3 uM after 24 hrs by flow cytometry. In kind it is functional, cell-based. The conditions noted are these: U-87MG ATCC. Put shortly:
as §2

Structures are written as SMILES.

Consider `COc1cc([C@@H]2c3cc4c(cc3[C@@H](O[C@@H]3O[C@@H]5CO[C@@H](C)O[C@H]5[C@H](O)[C@H]3OC(=O)CCCC(=O)NCCCC[C@H](NC(=O)CNC(=O)[C@H](CCCNC(=N)N)NC(=O)[C@H](CO)NC(=O)CNC(=O)CNC(=O)[C@H](Cc3ccc(O)cc3)NC(=O)[C@H](Cc3ccccc3)NC(=O)[C@H](Cc3ccccc3)NC(=O)[C@@H](NC(=O)CCCC(=O)O[C@H]3[C@H](O[C@@H]5c6cc7c(cc6[C@@H](c6cc(OC)c(OC(=O)CN(C)C)c(OC)c6)[C@H]6C(=O)OC[C@@H]65)OCO7)O[C@@H]5CO[C@@H](C)O[C@H]5[C@@H]3O)C(C)O)C(=O)N[C@@H](CCCNC(=N)N)C(=O)N[C@@H](CC(N)=O)C(=O)N[C@@H](CC(N)=O)C(=O)N[C@@H](Cc3ccccc3)C(=O)N[C@@H](CCCCNC(=O)CCCC(=O)O[C@H]3[C@H](O[C@@H]5c6cc7c(cc6[C@@H](c6cc(OC)c(OC(=O)CN(C)C)c(OC)c6)[C@H]6C(=O)OC[C@@H]65)OCO7)O[C@@H]5CO[C@@H](C)O[C@H]5[C@@H]3O)C(=O)N[C@H](C(=O)N[C@@H](CCC(=O)O)C(=O)N[C@@H](CCC(=O)O)C(=O)N[C@@H](Cc3ccc(O)cc3)C(=O)O)[C@@H](C)O)[C@H]3COC(=O)[C@H]23)OCO4)cc(OC)c1OC(=O)CN(C)C` (some centres undefined), for which the half-inhibitory concentration (IC50) in data set [1] turned out to be 330 nM; in the data set on NCI-H460, 148 nM; in the data set with SK-HEP1, 48 nM. Further, the Activity in data set [2] came out at 70.8%; in data set [3], 3.3%; in data set [4], 25.7%. The Kin with Brain was 22 10^-4ml/g/s.
As for `COc1cccc2c1C(=O)c1c(O)c3c(c(O)c1C2=O)C[C@@](O)(C(=O)COC(=O)CCC(=O)NCCCC[C@H](NC(=O)CNC(=O)[C@H](CCCNC(=N)N)NC(=O)[C@H](CO)NC(=O)CNC(=O)CNC(=O)[C@H](Cc1ccc(O)cc1)NC(=O)[C@H](Cc1ccccc1)NC(=O)[C@H](Cc1ccccc1)NC(=O)[C@@H](NC(=O)CCC(=O)OCC(=O)[C@]1(O)Cc2c(O)c4c(c(O)c2[C@@H](O[C@H]2C[C@H](N)[C@H](O)[C@H](C)O2)C1)C(=O)c1c(OC)cccc1C4=O)C(C)O)C(=O)N[C@@H](CCCNC(=N)N)C(=O)N[C@@H](CC(N)=O)C(=O)N[C@@H](CC(N)=O)C(=O)N[C@@H](Cc1ccccc1)C(=O)N[C@@H](CCCCNC(=O)CCC(=O)OCC(=O)[C@]1(O)Cc2c(O)c4c(c(O)c2[C@@H](O[C@H]2C[C@H](N)[C@H](O)[C@H](C)O2)C1)C(=O)c1c(OC)cccc1C4=O)C(=O)N[C@H](C(=O)N[C@@H](CCC(=O)O)C(=O)N[C@@H](CCC(=O)O)C(=O)N[C@@H](Cc1ccc(O)cc1)C(=O)O)[C@@H](C)O)C[C@@H]3O[C@H]1C[C@H](N)[C@H](O)[C@H](C)O1` (some centres undefined), the IC50 in data set [1] is 6 nM; in the data set on NCI-H460, 7.3 nM; with SK-HEP1 it was 4.6 nM. Also, the Activity in data set [5] turned out to be 10.1%; in data set [6], 57.3%; in data set [7], 32.3%. In the data set on Brain, the Kin was 31 10^-4ml/g/s.
Take `COc1cccc2c1C(=O)c1c(O)c3c(c(O)c1C2=O)C[C@@](O)(C(=O)CO)C[C@@H]3O[C@H]1C[C@H](N)[C@H](O)[C@H](C)O1` [DOXORUBICIN]: the Activity in data set [8] was found to be 8.9%; in [9] it was 59.9%; in data set [10] it was 30.8%. The figures for the 50% inhibitory concentration (IC50) (in [1]; with NCI-H460; in the data set on SK-HEP1) were 18 nM, 11 nM and 10 nM, respectively. For the same compound, in the data set with Brain, the Kin was 2.5 10^-4ml/g/s.
As to `COc1cc([C@@H]2c3cc4c(cc3[C@@H](O[C@@H]3O[C@@H]5CO[C@@H](C)O[C@H]5[C@H](O)[C@H]3O)[C@H]3COC(=O)[C@H]23)OCO4)cc(OC)c1O` [ETOPOSIDE], the half-inhibitory concentration (IC50) turned out to be 145 nM in data set [1], 90 nM with NCI-H460 and 62 nM in the data set with SK-HEP1. Besides, the values for the Activity in data set [11], in data set [12] and in data set [13] were 87%, 8.9% and 4.2%, respectively. The Kin with Brain is given as 0.9 10^-4ml/g/s.
As for `CC(=O)O[C@H]1C(=O)[C@@]2(C)[C@H]([C@H](OC(=O)c3ccccc3)[C@]3(O)C[C@H](OC(=O)[C@H](O)[C@@H](NC(=O)c4ccccc4)c4ccccc4)C(C)=C1C3(C)C)[C@]1(OC(C)=O)CO[C@@H]1C[C@@H]2O` [PACLITAXEL], the Kin in the data set with Brain is recorded as 6.9 10^-4ml/g/s.
